Assay results reported in ChEMBL document CHEMBL1142233, “Treatment of diabetes and atherosclerosis by inhibiting fatty-acid-binding protein aP2” (2007).
Activity calls are given as the source filed them. The rule behind the calls is not given here.

How the values were obtained:
Adipocyte = test: Decrease in fatty acid uptake in FABP-deficient mouse adipocytes reconstituted with exogenous aP2 after 24 hrs; format: functional, cell-based
In short: (§1)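 Immortalized mouse pre-adipocytes differentiated with dexamethasone, IBMX, rosiglitazone and insulin, then insulin alone. Cells incubated 24 h in DMEM with 2% FBS plus inhibitor, then moved to DMEM with 2% BSA and given ³H-stearate at 37 °C for 30 min. Lysate counted by scintillation; values normalized to protein and expressed as % of untreated.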

Mus musculus [1] = species: Mus musculus; test: Decrease in fatty acid uptake in wild type mouse aP2+/+ mal1+/+ preadipocytes after 24 hrs; format: functional; in short: as §1
Mus musculus [2] = test: Attenuation of JNK1 activity in ob/ob mouse adipose tissue at 40 mg/kg/day, po; format: functional
In short: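 Adipose lysate from male ob/ob mice (oral gavage 6 weeks from 8 weeks of age) immunoprecipitated with JNK1 antibody and protein A beads. Beads incubated with 10 μCi ³²P γATP, 10 μM ATP and 5 μg c-jun fusion protein at 30 °C for 20 min, then Laemmli stop.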

Mus musculus [3] = test: Effect on body weight in 5-week old apoE-/- C57BL/6J mouse fed on western diet and administered with 15 mg/kg/day, po drug at 12 week in 12-18 week late intervention study; format: functional
Mus musculus [4] = test: Effect on insulin level in 5-week old apoE-/- C57BL/6J mouse fed on western diet and 15 mg/kg/day, po drug simultaneously in 5-11 week early intervention study; format: functional
In short: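 Male Apoe−/− mice on western diet (21% fat, 0.21% cholesterol) from 4–5 weeks of age. Oral gavage for 6 weeks from age 5 or 12 weeks; vehicle 10% 1-methyl-2-pyrrolidone, 5% cremophor EL with ethanol in water. Blood taken after 6 h fast before and after treatment. Glucose by meter; insulin by ELISA; lipids and glycerol colorimetric.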

SMILES: CCc1c(-c2ccccc2)c(-c2ccccc2)nn1-c1ccccc1-c1cccc(OCC(=O)O)c1
- Activity (Adipocyte): Active
- Activity (Mus musculus [1]): Dose-dependent effect
- Activity (Mus musculus [2]): 40%
- Activity (Mus musculus [3]): 37 g
- Activity (Mus musculus [4]): 0.5 ng/mL
